# Assay outcomes deposited in PubChem BioAssay by several laboratories.
# NR3A LBD binder: modulates the human NR3A ligand-binding domain; NR3A LBD differential scanning fluorimetry, Tm shift; 0% = protein alone, 100% = glycine-bound protein; Tm shift relative to glycine control, % at 25 µM; 340,000 tested, 2.5% active;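 active = melting temperature shift of at least 10% of the positive control shift, at one fixed dose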
# GC-A act: GC-A (human) enzyme activation | 370,000 tested, 0.14% active | P16066 | HEK293 GC-A cells, cGMP TR-FRET, EC30 ANP; 0% at EC30 ANP, 100% saturating ANP | AID 1671463 | activation, % at 10 µM; in the data active = activation above about 40%
# GC-B act: GC-B (human) receptor activation; P20594; HEK293-GC-B cells, CNP EC30, cGMP TR-FRET; 0% at EC30 CNP, 100% saturating CNP; activation, % at 10 µM; 370,000 tested, 0.11% active;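 active = activation at 10 µM reaching about 35% in either raw or pattern-adjusted values, limit read from the data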
# Hep lipid drop: modulators of hepatic lipid droplet formation. AML12 mouse hepatocytes, oleate lipid droplets, BODIPY imaging. 240,000 tested, 0.4% active. inhibition, % at 6.5 µM;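 active = lipid droplet intensity inhibited by at least 50%, with more than 500 cells counted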
#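 Test system: AML12 mouse liver cells; schedule: overnight exposure; technique: high-content imaging of BODIPY-stained droplets and DAPI nuclei; read-out: % inhibition of corrected integrated BODIPY droplet signal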
# aDG glyco act: alpha-DG glycosylation activation. Pro5-aDG cells, alpha-DG glycosylation AlphaScreen (IIH6); 0% Pro5, 100% B10-LARGE cell signal. activation, % at 10 µM. 360,000 tested, 0.22% active. AID 624168;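 active = activation of at least 8% versus controls, or a plate z-score of at least 8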;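 note: Pro5 are CHO cells carrying HIG-tagged alpha-DG that lacks glycosylation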
# JMJD2C inh: inhibitors of human GASC-1 (JMJD2C) demethylase; Q9H3R0; GST-JMJD2C(1-420) H3K9me3 demethylation, DELFIA europium; inhibition, % at 2.35 µM; 330,000 tested, 0.069% active;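 active = more than half of a compound's replicate wells show inhibition beyond 50%, single wells judged on their own value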;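 note: signal counts dimethyl H3K9 product captured on neutravidin plate; 0% = median of DMSO wells and 100% = 0.3 times that DMSO median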
# * hit, by the source's call; . = no result shown. Only some compounds are listed: those with a hit (about 3% of all), similar ones and a draw of the others.
SMILES,NR3A LBD binder,GC-A act,GC-B act,Hep lipid drop,aDG glyco act,JMJD2C inh
COc1cc(OC)c(N(C)S(=O)(=O)c2cccc(C(=O)OCC(=O)c3c[nH]c4ccccc34)c2)cc1Cl,26*,-1,-1,-59,2,2
CC1=NN(c2ccc(Cl)cc2)C(=O)C1C(c1cccc(O)c1)c1c(C)[nH]n(-c2ccc(Cl)cc2)c1=O (stereo unspecified),15*,.,.,-2,0,6
COc1ccc(-c2csc3nc(-c4ccccc4OC)oc(=O)c23)cc1,-1,42*,6,-21,0,-2
O=C(CSc1nc2cc3ccccc3cc2[nH]1)Nc1ccc(F)cc1,17*,-4,-13,19,0,9
O=C(CSc1nc2ccccc2c(=O)n1-c1ccc(F)cc1)Nc1cc(S(=O)(=O)N2CCOCC2)ccc1Cl,0,-3,4,-6,0,-8
COc1cc(NCCCC(C)N)c2ncccc2c1 (stereo unspecified),2,4,3,.,1,36
COc1ccc2nc3ccccc3[n+]([O-])c2c1,2,-4,-5,.,0,.
C=CCc1cc(Cl)ccc1OC(=O)Nc1cccc(Cl)c1,11*,-2,-12,-9,0,3
O=C(NCc1nc(-c2ccc(C(F)(F)F)cc2)no1)Nc1ccc(OC(F)(F)F)cc1,36*,-1,7,10,0,-12
Cn1c(=O)n(Cc2ccccc2)c(=O)c2c1nc(NCC1CCCO1)n2Cc1ccccc1 (stereo unspecified),-1,49*,57*,1,0,-1
CCCCN=C(N)NC(=O)OCc1ccccc1,.,-1,-1,.,.,.
Cc1cc([N+](=O)[O-])ccc1NC(=O)Nc1ccccc1F,-28,3,-1,-6,1,-6
CCn1c(=O)n(CC(=O)NCc2ccco2)c(=O)c2ccccc21,11*,1,0,.,0,0
COC(=O)C1=C(C)N(Cc2cccc(C(F)(F)F)c2)C(=NCc2cc(OC)c(OC)c(OC)c2)NC1c1cccc(Cl)c1 (stereo unspecified),.,-26,-22,.,.,.
COc1ccccc1[C@@H]1C(c2ccccc2)=NN(c2ccc(Br)cc2)[C@H]1C(=O)N1CCOC1=O,-8,-2,4,.,0,.
CCOC(=O)[C@@H]1[C@H]2COc3ccccc3[C@@H]2N2C(=O)N(c3cccc(Cl)c3)C(=O)[C@@]12C,5,-5,-12,.,0,2
O=C(/C=C/c1ccco1)NC(=S)Nc1nc(-c2ccc(Cl)cc2)cs1,129*,2,-3,6,0,-3
CCOCCCNC(=O)/C(C#N)=C/c1cc(OC)c(O)c([N+](=O)[O-])c1,1,-4,-8,0,0,0
O=c1c(Cc2ccc(Cl)cc2Cl)c(O)ccn1Cc1ccc(Cl)cc1,22*,1,3,-15,0,6
Cc1cc(=O)oc2cc(OCc3c(F)cccc3Cl)ccc12,.,-1,1,.,.,.
CCOC(=O)/C(C#N)=C1/C=CN(c2ccc(C)cc2)C=N1,1,1,-2,0,0,3
CC(C)OCC1CC(CC(=O)Nc2ccc([N+](=O)[O-])cc2)C(=O)O1 (stereo unspecified),18*,-1,1,-1,-1,-8
O=C1c2ccccc2C(Nc2ccccc2)N1Cc1ccc2c(c1)OCO2 (stereo unspecified),-2,62*,-7,-4,0,14
COC(=O)c1ccc(NC(=O)Nc2cccc(F)c2)cc1,30*,2,-4,2,1,7
COc1ccc(C(=O)Nc2ccc(C(=O)Nc3nccs3)cc2)cc1[N+](=O)[O-],22*,1,3,6,0,2
SMILES,NR3A LBD binder,GC-A act,GC-B act,Hep lipid drop,aDG glyco act,JMJD2C inh
O=C(Nc1ccc(Cl)cc1C(F)(F)F)C(Sc1nnc(-c2cccs2)o1)c1ccccc1 (stereo unspecified),22*,-1,-3,-13,0,1
CC1CCCCN1C(=O)c1ccc(CNC(=O)c2cccc(Br)c2)cc1 (stereo unspecified),.,0,-8,.,.,.
O=C(Nc1ccccc1)c1oc2ccccc2c1NC(=O)C1CC1,13*,7,3,12,0,3
O=C(COC(=O)CCc1nc2ccccc2c(=O)[nH]1)NC(=O)NC1CCCC1,12*,0,-3,11,0,3
O=C(NNC(=S)Nc1ccccc1)C1CC1,-2,2,3,.,0,0
COc1ccc(C(=O)Nc2ccc(OCc3ccccc3)cc2)cc1[N+](=O)[O-],34*,-6,-6,.,0,1
Cc1csc(NC(=O)c2sc3nc(-c4cccs4)ccc3c2N)n1,28*,.,.,6,.,14
Cc1cccnc1NC(=O)c1csnn1,10*,1,4,10,0,28
Cc1ccc(-c2csc3ncnc(Oc4ccc5c(C)cc(=O)oc5c4)c23)cc1,4,-6,-7,0,0,5
CC(C)c1cccc(C(C)C)c1OC(=O)[C@H]1OC(c2ccc(Br)cc2)=C[C@@H]1c1ccc(Br)cc1,0,-1,3,.,0,9
Cc1ccc(S(=O)(=O)N(CC(=O)N2CCC(C)CC2)Cc2ccccc2F)cc1,13*,4,0,-10,0,10
COc1ccc(NC2CCCN(C(=O)CCc3scnc3C)C2)cc1 (stereo unspecified),14*,-4,-5,-24,0,-2
Cc1c(C(=O)NCc2ccccc2CN2CCCC2)oc2ccc(F)cc12,1,-8,-10,.,0,5
COc1ccccc1N(CC(=O)Nc1cccnc1)S(=O)(=O)c1ccccc1,0,-1,-2,.,0,7
CN(C(=O)COC(=O)c1ccccc1Nc1ccccc1)c1c(N)n(Cc2ccccc2)c(=O)[nH]c1=O,24*,-2,-1,.,0,-6
O=C(/C=C/c1ccco1)Nc1ccc2nn(-c3ccccc3)nc2c1,14*,-6,-1,-6,0,-8
O=C(/C=C/c1ccccc1)Nc1cccc(C(=O)NCc2ccccc2)c1,.,1,-2,.,.,.
COC(=O)C1CN(Cc2cn(Cc3ccc(C)cc3)nn2)CCS(=O)(=O)N1Cc1ccc(Cl)cc1 (stereo unspecified),.,-8,-1,.,.,.
O=C(CSc1ccc(Cl)cc1)OCc1nnc(-c2ccccc2)o1,19*,0,5,4,0,9
Cc1ccccc1/C=N/n1c(-c2ccccn2)n[nH]c1=S,11*,0,-12,26,0,9
O=C(CSc1nnc(Nc2ccccc2)s1)Nc1cccc(S(=O)(=O)N2CCCCC2)c1,16*,-8,-1,-3,0,-25
